The record followed here is ChEMBL document CHEMBL1156405, “A new biologically active malyngamide from a New Zealand collection of the sea hare Bursatella leachii” (J Nat Prod, 2002).

The structures appear in SMILES notation. Active and inactive are the calls of the source. The calls are words filed in the database; no cut-off is given here.

The nature of data set [1]: Cytotoxicity against BSC1 cells assessed as radius zone size at 120 ug/disk. In kind it is cell-based. The following applies: chlorocebus aethiops, bsc-1. Summed up:
(§1)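 Disk diffusion assay with 120 µg loaded per disk. The read-out was the excess radius of the zone around the disk, in mm.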

The test system of data set [2] is Mycobacterium tuberculosis. The experiment in a line: Antimicrobial activity against Mycobacterium tuberculosis at 6.25 ug/mL. Type of data set: functional.
The test system of data set [3] is Trichophyton mentagrophytes. The experiment in a line: Antimicrobial activity against Trichophyton mentagrophytes at 120 ug/disk. Type of data set: functional. Put shortly: as §1
A further data set has as its system HL-60. Nature of the data set: Antiproliferative activity against human HL60 cells after 2 days. In kind it is functional, cell-based. The following applies: HL-60, 48 h.
The subject of a further data set is Bacillus subtilis. Nature of the data set: Antimicrobial activity against Bacillus subtilis at 120 ug/disk. Type of data set: functional. Put shortly: as §1
The next data set has as its system Escherichia coli. Nature of the data set: Antimicrobial activity against Escherichia coli at 120 ug/disk. Type of data set: functional, organism-based.
The subject of another data set is P388. Nature of the data set: Cytotoxicity against mouse P388 cells. In kind it is functional, cell-based.
A further data set concerns Candida albicans. Nature of the data set: Antimicrobial activity against Candida albicans at 120 ug/disk. In kind it is functional, organism-based.

As to `CCCCC[C@@H](C/C=C/CCC(=O)NC/C(=C/Cl)[C@H]1C(=O)C(C)(C)C(=O)[C@@H](C)[C@@]1(C)O)OC` [MALYNGAMIDE S], the Activity in data set [1] is given as over 4.5 mm. This compound also gave an inhibition at 6.25 µg/mL in data set [2] of 0%. Also, the outcome (in data set [3]; with Bacillus subtilis; in the data set with Escherichia coli; in the data set with Candida albicans) was inactive. In addition, the IC50 in the data set with HL-60 was 6 µM; in the data set with P388 it was 29 µM.
On to `CCCCC[C@@H](C/C=C/CCC(=O)O)OC`, for which the Activity in data set [1] is reported as over 4.5 mm. Also, the zone of inhibition at 120 µg/disc worked out at 3 mm in data set [3] (read-out: IZ) and 2 mm with Bacillus subtilis (read-out: IZ). The compound also returned an IC50 in the data set on P388 of over 100 µM.
